Measurements as given in ChEMBL document CHEMBL2021912, “Synthesis, cytotoxicity and apoptosis of cyclotriphosphazene compounds as anti-cancer agents” (Eur J Med Chem, 2012).
Activity calls are given as the source filed them. The calls are words filed in the database; no cut-off is given here.

Legend:
Staphylococcus aureus = test: Antibacterial activity against Staphylococcus aureus ATCC 25923 after 18 to 24 hrs by broth microdilution method; type: functional; details: read-out: ID50 (the source's name)
HT-29 [1] = test: Induction of apoptosis in human HT-29 cells assessed as necrotic cells level after 24 hrs by annexin V-FITC and propidium iodide staining based flow cytometry; type: functional
Outline: (§1)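 HT-29 seeded at 2-3 × 10^6 per flask in 10% FBS-DMEM, treated 24 h at several concentrations; etoposide (12.5–50 µg/mL) positive control; cells in HEPES pH 7.4/NaCl/CaCl2 buffer stained with annexin V-FITC 100 ng/mL and PI 0.1 µg/mL, 15 min room temperature, dark; flow cytometry quadrants; three experiments in duplicate.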

HT-29 [2] = test: Induction of apoptosis in human HT-29 cells assessed as early apoptotic cells level after 24 hrs by annexin V-FITC and propidium iodide staining based flow cytometry; type: functional; outline: as §1
HEp-2 [3] = test: Cytotoxicity against human Hep2 cells after 24 hrs at 37 degC by MTT assay; type: functional; details: for IC50: HEp-2, 24 h, read-out: ID50 (the source's name)
Outline: (§2)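 Vero and HT-29 grown in DMEM/10% FBS, Hep2 in EMEM/10% FBS; seeded at 2 × 10^4 (Vero, Hep2) or 3 × 10^4 (HT-29) cells/mL; exposed 24 h to 0.2–50 µg/mL compound, final DMSO 1%; MTT 1 mg/mL 2 h at 37 °C, formazan in DMSO, OD 540 nm; % of DMSO control; ID50 by probit; triplicate wells, three repeats.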

Pseudomonas aeruginosa = test: Antibacterial activity against Pseudomonas aeruginosa ATCC 27853 after 18 to 24 hrs by broth microdilution method; type: functional; details: read-out: ID50 (the source's name)
HT-29 [4] = test: Cytotoxicity against human HT-29 cells after 24 hrs at 37 degC by MTT assay; type: functional; details: for IC50: HT-29, 24 h, read-out: ID50 (the source's name); outline: as §2
Candida albicans = test: Antifungal activity against Candida albicans ATCC 10231 after 48 hrs by broth microdilution method; type: functional; details: ATCC 10231, 48 h, read-out: ID50 (the source's name)
[5] = (§3) Cytotoxicity against african green monkey Vero cells after 24 hrs at 37 degC by MTT assay; type: cell-based; details: chlorocebus sabaeus, Vero cells; read-out: ID50; outline: as §2
HT-29 [6] = test: Induction of apoptosis in human HT-29 cells assessed as viable cell level after 24 hrs by annexin V-FITC and propidium iodide staining based flow cytometry; type: functional; outline: as §1
Escherichia coli = test: Antibacterial activity against Escherichia coli ATCC 35218 after 18 to 24 hrs by broth microdilution method; type: functional; details: read-out: ID50 (the source's name)
HT-29 [7] = test: Induction of apoptosis in human HT-29 cells assessed as late apoptotic cells level after 24 hrs by annexin V-FITC and propidium iodide staining based flow cytometry; type: functional; outline: as §1
HEp-2 [8] = test: Induction of apoptosis in human Hep2 cells assessed as viable cell level after 24 hrs by annexin V-FITC and propidium iodide staining based flow cytometry; type: functional
Outline: (§4)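 Hep2 seeded at 2-3 × 10^6 per flask, treated 24 h at several concentrations; cisplatin 200 µM positive control; cells in HEPES pH 7.4/NaCl/CaCl2 buffer stained with annexin V-FITC 100 ng/mL and PI 0.1 µg/mL, 15 min room temperature, dark; flow cytometry quadrants; three experiments in duplicate.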

HEp-2 [9] = test: Induction of apoptosis in human Hep2 cells assessed as necrotic cells level after 24 hrs by annexin V-FITC and propidium iodide staining based flow cytometry; type: functional; outline: as §4
HEp-2 [10] = test: Induction of apoptosis in human Hep2 cells assessed as late apoptotic cells level after 24 hrs by annexin V-FITC and propidium iodide staining based flow cytometry; type: functional; outline: as §4
HEp-2 [11] = test: Induction of apoptosis in human Hep2 cells assessed as early apoptotic cells level after 24 hrs by annexin V-FITC and propidium iodide staining based flow cytometry; type: functional; outline: as §4
Vero = test: as §3; type: cell-based; details: chlorocebus sabaeus, vero, 24 h; outline: as §2

SMILES: CC1(C)COP2(=NP(Cl)(Cl)=NP3(=N2)NCCCN3CCCCN2CCCNP23=NP2(=NP(Cl)(Cl)=N3)OCC(C)(C)CO2)OC1 (stereo unspecified)
- IC50 (Staphylococcus aureus): > 250 µg/mL
- Activity (HT-29 [1]): 1.41%
- Activity (HT-29 [2]): 63.78%
- ID50 (HEp-2 [3]): inactive
- IC50 (Pseudomonas aeruginosa): > 250 µg/mL
- IC50 (HT-29 [4]): 2750 nM
- IC50 (Candida albicans): > 250 µg/mL
- CC50 at 24 h [5]: 2650 nM
- Activity (HT-29 [6]): 32.84%
- IC50 (Escherichia coli): > 250 µg/mL
- Activity (HT-29 [7]): 1.97%

SMILES: FC1(F)COP2(=NP(Cl)(Cl)=NP3(=N2)NCCCN3CCCCN2CCCNP23=NP(Cl)(Cl)=NP2(=N3)OCC(F)(F)C(F)(F)CO2)OCC1(F)F (stereo unspecified)
- IC50 (Staphylococcus aureus): > 250 µg/mL
- Activity (HT-29 [1]): 0.8%
- Activity (HT-29 [2]): 81.42%
- ID50 (HEp-2 [3]): inactive
- IC50 (Pseudomonas aeruginosa): > 250 µg/mL
- IC50 (HT-29 [4]): 2330 nM
- IC50 (Candida albicans): > 250 µg/mL
- CC50 at 24 h [5]: 1310 nM
- Activity (HT-29 [6]): 17.25%
- IC50 (Escherichia coli): > 250 µg/mL
- Activity (HT-29 [7]): 0.53%

SMILES: ClP1(Cl)=NP2(=NP(Sc3ccccc3)(Sc3ccccc3)=N1)NCCCN2CCCCN1CCCNP12=NP(Sc1ccccc1)(Sc1ccccc1)=NP(Cl)(Cl)=N2 (stereo unspecified)
- IC50 (Staphylococcus aureus): > 250 µg/mL
- ID50 (HEp-2 [3]): inactive
- IC50 (Pseudomonas aeruginosa): > 250 µg/mL
- IC50 (HT-29 [4]): 1960 nM
- IC50 (Candida albicans): > 250 µg/mL
- CC50 at 24 h [5]: 3350 nM
- IC50 (Escherichia coli): > 250 µg/mL

SMILES: FC1(F)COP2(Cl)=NP(Cl)(=NP3(=N2)NCCCN3CCCCN2CCCNP23=NP2(Cl)=NP(Cl)(=N3)OCC(F)(F)C(F)(F)CO2)OCC1(F)F (stereo unspecified)
- IC50 (Staphylococcus aureus): > 250 µg/mL
- IC50 (HEp-2 [3]): 2630 nM
- IC50 (Pseudomonas aeruginosa): > 250 µg/mL
- ID50 (HT-29 [4]): inactive
- IC50 (Candida albicans): > 250 µg/mL
- CC50 at 24 h [5]: 1610 nM
- IC50 (Escherichia coli): > 250 µg/mL

SMILES: CC1(C)COP2(=NP34=NP5(=N2)NCCCN5CCCCN3CCCN4)OC1 (stereo unspecified)
- Activity (HEp-2 [8]): 19.39%
- IC50 (Staphylococcus aureus): > 250 µg/mL
- Activity (HEp-2 [9]): 0%
- IC50 (HEp-2 [3]): 3230 nM
- Activity (HEp-2 [10]): 3.32%
- Activity (HEp-2 [11]): 77.29%
- IC50 (Pseudomonas aeruginosa): > 250 µg/mL
- ID50 (HT-29 [4]): inactive
- IC50 (Candida albicans): > 250 µg/mL
- CC50 at 24 h [5]: 5880 nM
- IC50 (Escherichia coli): > 250 µg/mL

SMILES: c1ccc(NP2(Nc3ccccc3)=NP34=NP5(=N2)NCCCN5CCCCN3CCCN4)cc1 (stereo unspecified)
- IC50 (Staphylococcus aureus): > 250 µg/mL
- Activity (HT-29 [1]): 1.35%
- Activity (HT-29 [2]): 80.1%
- ID50 (HEp-2 [3]): inactive
- IC50 (Pseudomonas aeruginosa): > 250 µg/mL
- IC50 (HT-29 [4]): 4580 nM
- IC50 (Candida albicans): > 250 µg/mL
- CC50 at 24 h [5]: 6550 nM
- Activity (HT-29 [6]): 18.2%
- IC50 (Escherichia coli): > 250 µg/mL
- Activity (HT-29 [7]): 0.35%

SMILES: ClP1(Cl)=NP2(=NP(Nc3ccccc3)(Nc3ccccc3)=N1)NCCCN2CCCCN1CCCNP12=NP(Nc1ccccc1)(Nc1ccccc1)=NP(Cl)(Cl)=N2 (stereo unspecified)
- IC50 (Staphylococcus aureus): > 250 µg/mL
- ID50 (HEp-2 [3]): inactive
- IC50 (Pseudomonas aeruginosa): > 250 µg/mL
- ID50 (HT-29 [4]): inactive
- IC50 (Candida albicans): > 250 µg/mL
- ID50 (Vero): Non-toxic
- IC50 (Escherichia coli): > 250 µg/mL

SMILES: FC1(F)COP2(=NP34=NP5(=N2)NCCCN5CCCCN3CCCN4)OCC1(F)F (stereo unspecified)
- Activity (HEp-2 [8]): 32.78%
- IC50 (Staphylococcus aureus): > 250 µg/mL
- Activity (HEp-2 [9]): 1.1%
- IC50 (HEp-2 [3]): 3390 nM
- Activity (HEp-2 [10]): 5.34%
- Activity (HEp-2 [11]): 60.78%
- IC50 (Pseudomonas aeruginosa): > 250 µg/mL
- ID50 (HT-29 [4]): inactive
- IC50 (Candida albicans): > 250 µg/mL
- CC50 at 24 h [5]: 5410 nM
- IC50 (Escherichia coli): > 250 µg/mL
